Assay results gathered from unrelated publications.
Target: Leukocyte tyrosine kinase receptor (LTK, Homo sapiens, UniProt P29376)

SMILES | effect on | technique | tested at | remaining binding
O=C(c1ccc(Nc2ncc(Cl)c(-c3ccc(Cl)s3)n2)cc1)N1CCC(N2CCCC2)CC1 | binding | competition with immobilised ligand | 1 µM | 90%
COc1ncc2cc3ccccc3nc2c1C#N | cell-free assay | competition with immobilised ligand | 5 µM | 100%
Cc1cc(-n2nc(Cc3cc(F)cc(C(F)(F)F)c3)nc2C)ccc1C(N)=O | cell-free assay | competition with immobilised ligand | 1 µM | 100%
Nc1ncc2c(n1)-c1c([nH]c3ccc(C#CC4CC4)cc13)CCCC2 | binding | competition with immobilised ligand | 1 µM | 100%
CN([C@@H]1CCc2c(CC(=O)O)c3cc(S(C)(=O)=O)ccc3n2C1)S(=O)(=O)c1ccc(F)cc1 | cell-free assay | competition with immobilised ligand | 1 µM | 100%
C[C@H]1CCN(c2nccc(-c3cnn4ncccc34)n2)C1 | binding |  | 1 µM | 91%
COc1ccc2cc(OCC3(C(=O)O)CN(C(=O)c4ccc(F)cc4)C3)ccc2c1 | cell-free assay | competition with immobilised ligand | 1 µM | 100%
CN(C)c1nccc(-c2cnn3ncccc23)n1 | binding |  | 1 µM | 92%
c1cncc(-c2cccc(Nc3nccc(NC4CCCCC4)n3)c2)c1 | binding | competition with immobilised ligand | 10 µM | 68%
O=C(NCC1CCOCC1)c1n[nH]cc1NC(=O)c1c(F)cccc1F | binding | competition with immobilised ligand | 1 µM | 100%
CN(CCCC(F)(F)F)c1nccc(-c2cnn3ncccc23)n1 | binding |  | 1 µM | 96%
O=C(c1ccc(Nc2nccc(-c3cc4ccccc4s3)n2)cc1)N1CCC(N2CCCC2)CC1 | binding | competition with immobilised ligand | 1 µM | 100%
CCN1CCN(Cc2ccc(C(=O)Nc3ccc(C)c(Oc4ccc5c(c4)CC(=O)N5)c3)cc2C(F)(F)F)CC1 | binding | competition with immobilised ligand | 1 µM | 100%
CNC(=O)[C@@H]1CC[C@@H](n2c(-c3ccc4cnccc4c3)nc3ccc(C(=O)NCc4cccc(C(N)=O)c4)cc32)C1 | binding | competition with immobilised ligand | 1 µM | 89%
F[C@@H]1CCN(c2nccc(-c3cnn4ncccc34)n2)C1 | binding |  | 1 µM | 92%
CC(=O)C1=C(C)N(c2cccc(C(F)(F)F)c2)C(=O)N[C@@H]1c1ccc(C#N)nc1 | cell-free assay | competition with immobilised ligand | 1 µM | 92.6%
COc1ccnn2ncc(-c3ccnc(N(C)C)n3)c12 | binding |  | 1 µM | 98%
CSc1cccnc1N1CCN(Cc2nc3ccccc3[nH]2)CC1 | cell-free assay | competition with immobilised ligand | 1 µM | 89%
N[C@@H]1CCN(c2nccc(-c3cnn4ncccc34)n2)C1 | binding |  | 1 µM | 100%
CCCOc1ccc([C@@H]2[C@@H](C(=O)O)[C@H](c3ccc4c(c3)OCO4)CN2CC(=O)Nc2c(CC)cccc2CC)cc1 | cell-free assay | competition with immobilised ligand | 1 µM | 100%
C[C@@H](c1ccc(-n2cnc3c(N)ncnc32)cc1)N1CCc2nn(C)c(Cc3ccccc3)c2C1=O | binding | competition with immobilised ligand | 0.1 µM | 87%
Cc1cnc(Nc2ccc(C(=O)N3CCC(N4CCCC4)CC3)cc2)nc1-c1cc2ccccc2s1 | binding | competition with immobilised ligand | 1 µM | 85%
